Assay outcomes: PubChem BioAssay, several laboratories
The list is not random: actives were taken first. Their share in the collection is about 2.6%.
iPSC survival up: enhancers of single-cell hiPSC survival, primary screen, ATPlite luminescence; hit rate 0.044% among 360,000; survival enhancement, % at 20 µM; 100% = ROCK inhibitor wells, 0% = DMSO; AID 602274, 2012; in the data active means survival enhancement above about 18%;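 further: cells exposed to compounds for 16 hours before the ATP read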
Granule exo inh: LAMP-1 surface exposure blockers, TALL-104 cells – cell-based, flow cytometry, MLPCN library, primary screen; AID 651702, 2012; hit rate 0.66% among 360,000; TALL-104 LAMP-1 surface exposure; cells stimulated with thapsigargin and PMA; inhibition, % at 10 µM;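 active means inhibition above about 55%, limit read from the data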
TbMetRS inhib: T. brucei MetRS inhibitors, primary screen, biochemical, luminescence | purified T. brucei MetRS, ATP depletion, Kinase-Glo luminescence | inhibition, % at 11.9 µM | hit rate 0.4% among 360,000 | AID 624268, 2012;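 active means inhibition above a per-plate cutoff of the control wells' mean inhibition plus 3 SD, cut at about 5.5% in these data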;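 further: 0% = DMSO wells median and 100% = median of wells with control inhibitor compound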
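assay system = parasite MetRS enzyme | timing = 15 min preincubation, 2 h reaction, all 25 °C | evaluation = percent inhibition relative to median high and low control wells | medium = HEPES buffer containing pyrophosphatase, BSA, spermine, DTT | compound = single dose, 11.9 µM final nominal, 0.9% final DMSO | detection = Kinase-Glo luminescence, ATP depletion format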
MC4R antag cAMP: MC4R antagonists of cAMP signaling, primary screen, cell-based, TR-FRET, antagonist arm of biased-ligand search; hit rate 0.48% among 360,000; inhibition, % at 6.5 µM; MC4R-expressing cells, MTII-stimulated cAMP, LANCE TR-FRET; Melanocortin receptor 4 (Homo sapiens), P32245;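 active means inhibition above its plate's cutoff, the mean of tested wells on that plate plus 3 SD, cut at about 29% in these data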;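 further: 0% = Melanotan II alone and 100% = Melanotan II plus saturating MCL0020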
Target sequence (P32245 whole entry, looked up): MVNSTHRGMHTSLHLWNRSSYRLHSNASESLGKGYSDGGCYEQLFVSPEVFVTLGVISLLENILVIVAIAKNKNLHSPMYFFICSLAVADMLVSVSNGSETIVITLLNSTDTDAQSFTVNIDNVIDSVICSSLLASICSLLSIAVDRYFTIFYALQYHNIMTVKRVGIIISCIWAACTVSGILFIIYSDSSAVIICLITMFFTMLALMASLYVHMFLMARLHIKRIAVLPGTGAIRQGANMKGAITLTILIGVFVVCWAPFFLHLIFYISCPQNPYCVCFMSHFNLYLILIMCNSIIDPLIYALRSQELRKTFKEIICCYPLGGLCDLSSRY
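System – human MC4R-expressing U2OS cells · Also added – Melanotan II · Dosing – one concentration, 6.5 µM nominal · Timing – 30-min compound, 1-h challenge, 1-h detection, room temperature · Measured by – Eu-cAMP/anti-cAMP TR-FRET, emission 671 nm · Replicates – singlicate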
MC4R ag barr: MC4R agonists recruiting beta-arrestin, primary screen, cell-based, luminescence, agonist arm of biased-ligand search; Melanocortin receptor 4 (Homo sapiens), P32245; U2OS MC4R beta-arrestin complementation; percent of melanotan II response, DMSO zero; activation, % at 8.9 µM; hit rate 0.98% among 360,000; AID 540308, 2011;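 active means activation above a per-plate cutoff, the mean activation of sample wells on that plate plus 3 SD, cut at about 8% in these data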
ABCB6 inh MLPCN: ABCB6 transporter inhibitors, primary screen, K562-ABCB6 cells, flow cytometry, MLPCN library. ATP-binding cassette sub-family B member 6 (Homo sapiens), Q9NP58. K562-ABCB6 porphyrin accumulation, 1 h; stronger effect = lower value. fluorescence ratio to DMSO, % at 10 µM. hit rate 0.19% among 360,000;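 active means fluorescence ratio to DMSO below 75%, the collection mean minus 3 SD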;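 further: signal is porphyrin accumulated inside mitochondria; 100% equals median channel fluorescence of DMSO control wells; lower ratio means ABCB6 inhibition with less porphyrin fluorescence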
MC4R barr ag: MC4R beta-arrestin agonists, retest, confirmation, cell-based, luminescence, U2OS; shares compounds with MC4R ag barr; U2OS MC4R beta-arrestin recruitment; scaled DMSO 0%, Melanotan II 100%; activation, % at 8.9 µM; hit rate 31% among 2,400; AID 602192, 2012;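 active means mean activation across replicates above the hit cutoff set in the earlier primary screen, cut at about 8% in these data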
MOR DOR agonist: agonists of MOR-DOR heterodimerization, counter-screen for MC4R biased agonist project, cell-based, luminescence. shares compounds with MC4R ag barr. U2OS PathHunter beta-arrestin, beta-gal luminescence; percent of deltorphin B response, DMSO zero. activation, % at 9.2 µM. hit rate 5.8% among 2,400. AID 602194, 2012;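 active means mean activation across replicates exceeds the hit threshold derived in the earlier primary screen, cut at about 18% in these data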;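 further: 100% = deltorphin B at 0.9 µM final and 0% = DMSO alone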
The depositor's hits bear a star; / = no result given.

SMILES	iPSC survival up	Granule exo inh	TbMetRS inhib	MC4R antag cAMP	MC4R ag barr	ABCB6 inh MLPCN	MC4R barr ag	MOR DOR agonist
CCCc1cc(-c2n[nH]c(C)c2-c2ccc(C(=O)OCC)o2)c(O)cc1O	-2.1	3.3	-0.2	6.3	12.9*	106.0	5.0	3.5
COc1ccc(-c2csc(NC(=O)c3ccccc3NS(=O)(=O)c3ccc(F)c(F)c3)n2)cc1	-0.6	28.3	0.0	18.6	15.1*	94.0	3.8	2.7
CCCCCCN1C=C/C(=C\C=C(C#N)C#N)c2ccccc21	-1.9	0.0	-0.6	-1.1	10.7*	179.0	11.9*	13.4
O=Nc1c(O)n(Cc2ccc(Cl)c(Cl)c2)c2ccccc12	1.6	4.3	-0.1	8.0	10.3*	93.0	4.3	9.9
O=C(COC(=O)c1cccc2ccccc12)NCCCc1ccccc1	-0.1	-2.1	-0.4	-2.4	-1.8	94.0	/	/
CCN(CC)S(=O)(=O)c1ccc(-c2csc(C)n2)cc1	0.6	-5.0	-0.3	6.4	-4.4	93.0	/	/
O=C(Nc1ccccc1)C1=C[C@H](c2ccccc2)C[C@H](OCCCCO)O1	1.1	12.5	-0.3	-14.0	-1.1	99.0	/	/
CCOc1ccccc1CN1CCN(Cc2c[nH]c3ccccc23)CC1CCO (centres undefined)	-0.3	40.4	-2.0	23.9	-0.5	102.0	/	/
O=C(NN=Cc1ccc2c(c1)CCC2)c1cccc([N+](=O)[O-])c1	0.6	6.7	0.1	0.6	22.1*	101.0	12.5*	9.8
O=C(c1ccncc1)N1CCN(S(=O)(=O)c2ccc3ccccc3c2)CC1	0.7	1.0	-0.3	3.0	-1.9	98.0	/	/
O=C(O)c1ccc(-c2nc(-c3ccccc3)cs2)cc1	0.1	-4.3	-0.3	8.0	-1.2	96.0	/	/
Cc1ccc(CNC(=O)c2ccc(COc3ccccc3)cc2)cc1	6.7	-4.8	0.0	-1.3	13.2*	98.0	-1.0	3.9
CC(C)(C)c1ccc(C(=O)O/N=C(\N)c2ccccc2)cc1	-0.4	9.5	-0.9	7.4	15.9*	101.0	8.4*	11.9
O=C(CSc1nnc(COc2cccc3ccccc23)o1)N1c2ccccc2CCc2ccccc21	6.2	0.0	-0.7	2.8	-2.1	96.0	/	/
Cc1cc(SCc2cc(=O)[nH]c3ccccc23)nc2ccccc12	-1.5	-2.2	-1.3	-2.7	11.7*	94.0	2.9	4.9
COc1ccc(NC(=O)c2oc3ccccc3c2C)c(OC)c1	8.8	0.9	-0.3	2.3	13.7*	100.0	0.5	5.4
O=C(COC(=O)c1cc([N+](=O)[O-])ccc1NCc1ccccc1Cl)NCC(F)(F)F	-0.5	-3.1	0.0	2.0	12.7*	86.0	3.7	4.3
Clc1ccc(Sc2oc(/C=N/n3cnnc3)cc2Br)cc1	-0.7	-4.0	0.3	-0.9	-0.2	101.0	/	/
O=C(COC(=O)c1ccccc1O)NCCC1=CCCCC1	1.6	0.7	-0.4	9.9	3.0	95.0	/	/
Cc1ccccc1C(=O)N/N=C1/SCC(=O)N1Cc1ccccc1	2.0	-0.6	-0.4	8.5	-1.9	91.0	/	/
CC(NS(=O)(=O)c1cccc(Cl)c1)C(=O)Nc1ccc(-c2nc3ccccc3s2)cc1 (centres undefined)	-1.1	5.6	-1.0	19.4	16.2*	97.0	9.9*	7.5
COc1ccc([N+](=O)[O-])cc1C(=O)NCCOc1ccc(Cl)cc1	0.7	-2.0	-0.2	-0.8	0.8	98.0	/	/
C/C(=N\NC(=O)c1ccccc1)c1ccc(C)c([N+](=O)[O-])c1	4.0	0.1	0.2	-0.3	-1.9	92.0	/	/
COc1ccc2oc(C(=O)OCC(=O)NCc3ccccc3OC)c(C)c2c1	-0.5	-9.4	-0.4	10.8	21.0*	115.0	8.0	5.8
Nc1ccc(C(=O)Nc2ccc(NC(=O)c3ccco3)c(O)c2)cc1	-1.1	-0.4	-1.2	13.4	0.7	95.0	/	/
SMILES	iPSC survival up	Granule exo inh	TbMetRS inhib	MC4R antag cAMP	MC4R ag barr	ABCB6 inh MLPCN	MC4R barr ag	MOR DOR agonist
C/C(=N/NC(=O)CNC(=O)c1ccc2c(c1)OCO2)c1ccc2c(c1)CCCC2	-2.3	10.4	-1.3	4.2	11.7*	102.0	1.5	4.2
COc1cc(-c2cc(NC(C)=O)c3ncc(-c4cc(OC)c(OC)c(OC)c4)n3c2)cc(OC)c1OC	0.9	3.5	-0.2	-33.2	9.6*	88.0	9.3*	2.4
CCCCCNCC(=O)Nc1cccc(C(=O)Nc2cccc(C(F)(F)F)c2)c1	-0.5	35.6	-1.0	-4.7	15.2*	95.0	16.2*	14.0
CCOc1ccc(N/C=C/C(=O)c2ccccc2)c([N+](=O)[O-])c1	-3.3	-5.1	-2.0	-12.4	27.1*	101.0	3.7	3.0
O=C(Nc1cccc(C(F)(F)F)c1)c1cc(-c2ccc(F)cc2)on1	-1.3	1.7	-0.7	4.8	16.3*	102.0	6.0	3.9
CCC(C)(C)NC(=O)C(c1ccncc1)N(Cc1cccs1)C(=O)Cn1nnc2ccccc21 (centres undefined)	9.7	-0.1	-0.3	13.7	-1.0	96.0	/	/
c1ccc(Cn2nnc3c(Nc4ccc5c(c4)OCO5)nc(C4CC4)nc32)cc1	2.0	0.7	-0.5	9.0	17.6*	105.0	2.6	5.0
Fc1ccc(-c2nnsc2Sc2ccccn2)cc1	0.3	-0.5	-0.4	0.6	12.2*	96.0	-1.1	2.8
CN1C(=O)[C@H]2[C@@H](c3ccc(C(F)(F)F)cc3)N[C@]3(CCCN(Cc4ccc(Cl)cc4)C3=O)[C@H]2C1=O	-3.1	-2.6	-0.9	15.9	9.7*	97.0	-3.0	2.4
CCCCN1C[C@H](CO)Oc2cccc(F)c2S1(=O)=O	7.2	-4.0	0.0	1.0	2.1	101.0	/	/
O=C1N(CN2CCN(Cc3ccccc3)CC2)c2ccccc2C12OCCCO2	0.5	1.4	-0.4	22.9	2.1	105.0	/	/
Cc1cc(C)cc(NC(=O)CN2CCC(NC(=O)c3cccc(F)c3)CC2)c1	0.3	-7.5	-0.6	3.9	-1.9	97.0	/	/
COC(=O)C1=C(C)N(Cc2ccccc2)C(=NCC(C)C)N[C@H]1c1cccc(C(F)(F)F)c1	-2.4	-2.6	-0.3	7.8	15.7*	92.0	17.5*	23.2*
